# Experiments:
# [1] = target: T1, Telomere resolvase ResT (Borrelia burgdorferi (strain ATCC 35210 / B31 / CIP 102532 / DSM4680)) (UniProt O50979); assay: Inhibition of Borrelia burgdorferi telomere resolvase assessed as inhibition of telomere resolution at 10 uM; settings: Borreliella burgdorferi
# T1 sequence (whole entry): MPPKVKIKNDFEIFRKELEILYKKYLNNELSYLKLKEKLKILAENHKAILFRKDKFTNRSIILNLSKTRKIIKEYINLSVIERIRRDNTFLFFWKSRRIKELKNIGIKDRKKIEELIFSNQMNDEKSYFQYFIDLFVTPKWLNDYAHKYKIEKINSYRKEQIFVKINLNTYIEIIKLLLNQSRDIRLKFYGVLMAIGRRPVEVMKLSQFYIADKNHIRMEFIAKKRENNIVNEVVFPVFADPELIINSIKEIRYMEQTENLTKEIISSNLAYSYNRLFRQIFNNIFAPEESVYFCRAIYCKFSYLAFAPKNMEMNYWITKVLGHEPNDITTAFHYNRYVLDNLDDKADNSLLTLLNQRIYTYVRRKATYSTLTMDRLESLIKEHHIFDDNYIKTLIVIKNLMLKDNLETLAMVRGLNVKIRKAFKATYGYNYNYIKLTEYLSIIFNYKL
# [2] = target: T1, Telomere resolvase ResT (Borrelia burgdorferi (strain ATCC 35210 / B31 / CIP 102532 / DSM4680)); assay: Inhibition of Borrelia burgdorferi telomere resolvase assessed as DNA cleavage at 10 uM; settings: Borreliella burgdorferi
# [3] = target: T2, Telomere resolvase ResT (Borrelia burgdorferi (strain ATCC 35210 / B31 / CIP 102532 / DSM4680), UniProt O50979); assay: Inhibition of Borrelia burgdorferi telomere resolvase by gel-based telomere resolution assay; set-up: species or system Borreliella burgdorferi
# T2 sequence (O50979 whole entry): T1 sequence (whole entry)
# [4] = target: T1, Telomere resolvase ResT (Borrelia burgdorferi (strain ATCC 35210 / B31 / CIP 102532 / DSM4680)); assay: Inhibition of Borrelia burgdorferi telomere resolvase 164-449 sequence assessed as inhibition of DNA binding activity at 10 uM by electrophoretic mobility shift assay; settings: Borreliella burgdorferi
# [5] = target: T1, Telomere resolvase ResT (Borrelia burgdorferi (strain ATCC 35210 / B31 / CIP 102532 / DSM4680)); assay: Inhibition of Borrelia burgdorferi telomere resolvase assessed as reduction in DNA cleavage at 10 uM; settings: Borreliella burgdorferi
# How it was run: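 Cleavage-step assay with 5′-bridging phosphorothiolate oligonucleotide substrate (OGCB116+OGCB117), 5.4 nM, 32P-labeled. Recombinant ResT at 165 nM, 10% DMSO final, 25 mM Tris-HCl pH 8.5, 100 mM NaCl, 1 mM EDTA, 25% glycerol. 30 min at 30°C, stopped with 0.1% SDS. Covalent protein–DNA complex resolved on 5% SDS-polyacrylamide gel, phosphorimager. Expressed relative to ResT+DMSO control.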
inhibition [1],% cleavage relative to control [2],IC50 [3],% binding relative to control [4],inhibition [5],SMILES
≥ 70%,75%,2.62 µM,5%,,O=C(O)CCCCCCCCCCCCC1C=CCC1 (centres undefined)
≥ 70%,65%,3.16 µM,16%,,O=C(O)c1ccc2c3c(cccc13)C(=O)N(c1ccc(-c3nc4ccc(N5C(=O)c6cccc7c(C(=O)O)ccc(c67)C5=O)cc4[nH]3)cc1)C2=O
≥ 70%,,8.67 µM,,6%,COc1cc(O)c2c(c1)oc(=O)c1c3cc(O)c(O)cc3oc21 [WEDELOLACTONE]
≥ 70%,43%,9.52 µM,33%,,O=C(O)c1ccc(-c2nc(-c3ccc(-c4ccccc4)cc3)c(-c3ccc(-c4ccccc4)cc3)[nH]2)cc1

SMILES,inhibition [1],% cleavage relative to control [2],IC50 [3],% binding relative to control [4],inhibition [5]
C[C@H](CCC(=O)O)[C@H]1CC[C@H]2[C@@H]3CC[C@@H]4CCCC[C@]4(C)[C@H]3CC[C@@]12C,≥ 70%,79%,1.96 µM,14%,
